Experimental data reported in ChEMBL document CHEMBL2321692, “De novo fragment design: a medicinal chemistry approach to fragment-based lead generation” (J Med Chem, 2013).

Key:
Hepatitis C virus = experiment: Inhibition of HCV NS5B570n-Con1 expressed in Escherichia coli assessed as radiolabeled nucleotide monophosphate incorporation into acid-insoluble RNA products after 2 hrs by scintillation counting analysis; parameters: species or system Hepacivirus hominis; conditions: Con1, 2 h
Procedure, shortened: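 IC₅₀ in the NS5B polymerase enzyme assay using genotype 1b NS5B, Con1 strain.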

[1] = Binding affinity to HCV NS5B570n-BK expressed in Escherichia coli by surface plasma resonance assay; type: cell-free, Hepatitis C virus (isolate BK)
Procedure, shortened: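 Kinetic dissociation constant (K_D) measured against genotype 1b NS5B polymerase, BK strain, by surface plasmon resonance.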

[2] = Inhibition of HCV NS5B570n-BK expressed in Escherichia coli assessed as radiolabeled nucleotide monophosphate incorporation into acid-insoluble RNA products after 2 hrs by scintillation counting analysis; parameters: species or system Hepatitis C virus (isolate BK)

SMILES	IC50 (Hepatitis C virus) [µM]	Kd [1] [µM]	IC50 [2] [µM]
CC(C)(C)c1ccc(Cc2ccc[nH]c2=O)cc1	431	–	–
CC(C)(C)c1ccc(CN2C(=O)CNC2=O)cc1	364	400	–
CC1NC(=O)N(Cc2ccc(C(C)(C)C)cc2)C1=O (configuration not stated)	220	144	–
COc1ccc(-c2ccc[nH]c2=O)cc1C(C)(C)C	–	0.57	–
CCC1NC(=O)N(Cc2ccc(C(C)(C)C)cc2)C1=O (configuration not stated)	108	93	–
Cc1ccccc1Oc1cccc(-c2ccc[nH]c2=O)c1	80	–	–
O=C1CNC(=O)N1Cc1ccccc1	> 1000	–	–
CC(C)(C)c1cccc(-c2ccc[nH]c2=O)c1	4	5.8	–
O=C1CNC(=O)N1Cc1ccc(Cl)c(Cl)c1	> 1000	–	–
CC(C)C1NC(=O)N(Cc2ccc(C(C)(C)C)cc2)C1=O (configuration not stated)	21	18	–
c1ccc(NNc2ncnc3[nH]ncc23)cc1	–	78	130
